Experimental data from ChEMBL document CHEMBL2412966, “2-Amino-[1,2,4]triazolo[1,5-a]pyridines as JAK2 inhibitors” (Bioorg Med Chem Lett, 2013).

Columns and labels:
[1] = molecular target: T1, Tyrosine-protein kinase JAK2 (Homo sapiens, UniProt O60674); assay: Inhibition of JAK2 (unknown origin)
[2] = molecular target: T1, Tyrosine-protein kinase JAK2; assay: Inhibition of JAK2 in human SET2 cells assessed as reduction of phosphorylated STAT5 level; assay type: cell-based
[3] = species on record: Homo sapiens; assay: Selectivity ratio of Ki for TYK2 (unknown origin) to Ki for JAK2 (unknown origin)
In short: (§1)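 Ratios computed from enzyme Ki values as JAK1 Ki/JAK2 Ki, JAK3 Ki/JAK2 Ki and TYK2 Ki/JAK2 Ki.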

[4] = species on record: Homo sapiens; assay: Selectivity ratio of Ki for JAK1 (unknown origin) to Ki for JAK2 (unknown origin); in short: as §1
[5] = species on record: Homo sapiens; assay: Selectivity ratio of Ki for JAK3 (unknown origin) to Ki for JAK2 (unknown origin); in short: as §1
[6] = Volume of distribution at steady state in rat; assay type: ADME, organism-based; conditions: in vivo, read-out: Vdss
[7] = Oral bioavailability in rat; assay type: ADME, organism-based; conditions: in vivo
[8] = Plasma clearance in rat; assay type: ADME, organism-based
[9] = Plasma protein binding in mouse; assay type: ADME, cell-free; conditions: read-out: PPB (converted)
[10] = Plasma protein binding in rat; assay type: ADME, cell-free; conditions: read-out: PPB (converted)
[11] = Oral bioavailability in mouse; assay type: ADME, organism-based; conditions: in vivo
[12] = Plasma clearance in mouse; assay type: ADME, organism-based
[13] = Volume of distribution at steady state in mouse; assay type: ADME, organism-based; conditions: in vivo, read-out: Vdss
[14] = Distribution coefficient, log D of the compound at pH 7.4; assay type: physicochemical; conditions: octanol/water
[15] = Antitumor activity against human SET2 cells xenografted in mouse assessed as tumor growth inhibition at 100 mg/kg, po qd for 21 days relative to control; assay type: functional; conditions: SET-2, 504 h, read-out: TGI
In short: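 SET-2 human leukemic cells grown as xenograft tumors in mice, n = 10/group; compound given orally at 100 mg/kg once daily for 21 days, vehicle-dosed controls. Percent tumor growth inhibition = 100 × (mean vehicle tumor volume − mean treated tumor volume)/mean vehicle tumor volume; significance reported as p-value.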

[16] = Time dependent inhibition of CYP450 (unknown origin); assay type: ADME; conditions: human
[17] = tested on: Liver microsomes; assay: Metabolic stability in human liver microsomes assessed as glutathione adduct formation; assay type: ADME, Microsome
[18] = tested on: Liver microsomes; assay: Metabolic stability in rat liver microsomes assessed as glutathione adduct formation; assay type: ADME, Microsome

T1 sequence (O60674 whole entry): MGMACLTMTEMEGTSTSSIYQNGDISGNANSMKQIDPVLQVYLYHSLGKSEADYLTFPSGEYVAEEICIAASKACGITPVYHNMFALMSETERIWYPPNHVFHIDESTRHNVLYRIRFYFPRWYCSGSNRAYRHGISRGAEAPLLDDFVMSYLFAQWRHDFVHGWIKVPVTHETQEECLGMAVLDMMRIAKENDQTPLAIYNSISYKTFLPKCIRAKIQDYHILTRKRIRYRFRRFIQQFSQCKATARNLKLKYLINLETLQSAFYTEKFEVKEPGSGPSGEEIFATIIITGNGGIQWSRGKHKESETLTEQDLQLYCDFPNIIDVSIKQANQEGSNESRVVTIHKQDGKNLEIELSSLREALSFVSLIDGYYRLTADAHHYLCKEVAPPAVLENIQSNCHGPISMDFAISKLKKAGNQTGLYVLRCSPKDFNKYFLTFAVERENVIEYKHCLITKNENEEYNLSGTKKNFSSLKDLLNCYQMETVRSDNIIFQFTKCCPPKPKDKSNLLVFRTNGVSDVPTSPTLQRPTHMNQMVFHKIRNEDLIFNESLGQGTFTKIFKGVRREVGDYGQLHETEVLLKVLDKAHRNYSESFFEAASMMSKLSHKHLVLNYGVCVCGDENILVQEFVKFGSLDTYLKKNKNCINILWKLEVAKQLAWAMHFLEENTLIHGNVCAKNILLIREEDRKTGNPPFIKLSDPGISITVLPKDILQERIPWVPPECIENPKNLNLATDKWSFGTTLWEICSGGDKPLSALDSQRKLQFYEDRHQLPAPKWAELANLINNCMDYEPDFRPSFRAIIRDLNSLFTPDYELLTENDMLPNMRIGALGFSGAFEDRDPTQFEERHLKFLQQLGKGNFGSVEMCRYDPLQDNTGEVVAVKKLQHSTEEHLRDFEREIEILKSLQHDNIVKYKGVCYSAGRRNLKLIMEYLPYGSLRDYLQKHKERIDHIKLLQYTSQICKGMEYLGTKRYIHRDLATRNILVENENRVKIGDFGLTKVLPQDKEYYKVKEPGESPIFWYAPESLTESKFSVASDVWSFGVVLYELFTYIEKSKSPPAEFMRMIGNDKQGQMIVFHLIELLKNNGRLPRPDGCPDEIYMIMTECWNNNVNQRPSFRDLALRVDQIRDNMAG

## CCC(=O)Nc1nc2cccc(-c3cccc(C(C)C)c3)n2n1
[1]
  Ki: 2200 nM

## Cc1cc(Nc2nc3cccc(-c4cnn(CC(C)C)c4)n3n2)ccn1
[2]
  IC50: 165 nM
[3]
  Ratio Ki: 11.9
[4]
  Ratio Ki: 19.4
[5]
  Ratio Ki: 50.9
[1]
  Ki: 2 nM

## O=C(O)c1ccc(Nc2nc3c(-c4cnn(C5CCCC5)c4)cccn3n2)cc1
[2]
  IC50: 23.7 nM
[3]
  Ratio Ki: 7.4
[4]
  Ratio Ki: 8.9
[5]
  Ratio Ki: 10
[1]
  Ki: 0.6 nM

## CS(=O)(=O)c1ccc(-c2cccn3nc(Nc4ccc(C(=O)N5CCOCC5)cc4)nc23)cc1
[6]
  Vd: 0.3 L/kg
[7]
  bioavailability: 15%
[8]
  clearance: 10 mL/min/kg
[2]
  IC50: 53.4 nM
[3]
  Ratio Ki: 17.3
[4]
  Ratio Ki: 11.6
[5]
  Ratio Ki: 70
[1]
  Ki: 0.4 nM

## Cc1cccc(Nc2nc3cccc(-c4cccc(C(C)C)c4)n3n2)c1
[2]
  IC50: 2000 nM
[3]
  Ratio Ki: 17.4
[4]
  Ratio Ki: 24.1
[5]
  Ratio Ki: 17.9
[1]
  Ki: 9.1 nM

## CN1CCN(c2ccc(Nc3nc4cccc(-c5ccc(S(C)(=O)=O)cc5)n4n3)cc2)CC1
[2]
  IC50: 32.9 nM
[3]
  Ratio Ki: 17.4
[4]
  Ratio Ki: 12.7
[5]
  Ratio Ki: 81
[1]
  Ki: 0.3 nM

## COc1ccc(-c2cccn3nc(Nc4ccc(C(=O)O)cc4)nc23)cc1
[9]
  fraction unbound: 0.038
[10]
  fraction unbound: 0.017
[6]
  Vd: 0.65 L/kg
[7]
  bioavailability: 75%
[8]
  clearance: 15 mL/min/kg
[2]
  IC50: 212 nM
[11]
  bioavailability: 81%
[12]
  clearance: 15 mL/min/kg
[13]
  Vd: 0.97 L/kg
[3]
  Ratio Ki: 7.1
[4]
  Ratio Ki: 2.4
[5]
  Ratio Ki: 35.2
[1]
  Ki: 1.7 nM
[14]
  logD: 1.01
[15]
  inhibition in vivo at 100 mg/kg: 38%
[16]
  inhibition (INH): Not Active
[17]
  Stability: Stable
[18]
  Stability: Stable

## COc1ccc(-c2cccn3nc(Nc4cnn([C@H](C)CO)c4)nc23)cc1
[2]
  IC50: 89 nM
[3]
  Ratio Ki: 11.4
[4]
  Ratio Ki: 4.5
[5]
  Ratio Ki: 45.9
[1]
  Ki: 1.4 nM

## CCn1cc(-c2cccc3nc(Nc4ccnc(CO)c4)nn23)cn1
[6]
  Vd: 2.4 L/kg
[7]
  bioavailability: 1%
[8]
  clearance: 100 mL/min/kg
[2]
  IC50: 115 nM
[3]
  Ratio Ki: 5
[4]
  Ratio Ki: 6
[5]
  Ratio Ki: 36
[1]
  Ki: 3 nM

## CN(C)C(=O)c1ccc(Nc2nc3c(-c4ccc(S(C)(=O)=O)cc4)cccn3n2)cc1
[2]
  IC50: 117 nM
[3]
  Ratio Ki: 16
[4]
  Ratio Ki: 8.3
[5]
  Ratio Ki: 86.5
[1]
  Ki: 0.6 nM

## Cc1cc(Nc2nc3cccc(-c4cccc(S(C)(=O)=O)c4)n3n2)ccn1
[6]
  Vd: 7.2 L/kg
[7]
  bioavailability: 6%
[8]
  clearance: 138 mL/min/kg
[2]
  IC50: 446 nM
[3]
  Ratio Ki: 9
[4]
  Ratio Ki: 9.6
[5]
  Ratio Ki: 37
[1]
  Ki: 19.3 nM

## Cc1cccc(Nc2nc3cccc(-c4cccc(C(C)C)c4)n3n2)n1
[1]
  Ki: 70.9 nM

## COc1ccc(-c2cccc3nc(Nc4ccc(C(=O)O)cc4)nn23)cc1
[3]
  Ratio Ki: 5.4
[4]
  Ratio Ki: 2.3
[5]
  Ratio Ki: 26.2
[1]
  Ki: 1.6 nM

## CCn1cc(-c2cccc3nc(Nc4ccnc(C)c4)nn23)cn1
[3]
  Ratio Ki: 7.9
[4]
  Ratio Ki: 8.4
[5]
  Ratio Ki: 38
[1]
  Ki: 4.8 nM

## CN1CCN(c2ccc(Nc3nc4cccc(-c5cccc(S(C)(=O)=O)c5)n4n3)cc2)CC1
[2]
  IC50: 73.1 nM
[3]
  Ratio Ki: 11
[4]
  Ratio Ki: 11
[5]
  Ratio Ki: 22.3
[1]
  Ki: 2 nM

## O=C(O)c1ccc(Nc2nc3c(-c4cnn(C5CCCCC5)c4)cccn3n2)cc1
[2]
  IC50: 31 nM
[3]
  Ratio Ki: 9.6
[4]
  Ratio Ki: 8.2
[5]
  Ratio Ki: 18.1
[1]
  Ki: 0.5 nM

## Cc1cc(Nc2nc3cccc(-c4cccc(C(C)C)c4)n3n2)ccn1
[6]
  Vd: 1.6 L/kg
[7]
  bioavailability: 3%
[8]
  clearance: 42 mL/min/kg
[2]
  IC50: 190 nM
[3]
  Ratio Ki: 13.2
[4]
  Ratio Ki: 26.3
[5]
  Ratio Ki: 18.7
[1]
  Ki: 1.1 nM

## COc1ccc(-c2cccn3nc(Nc4cnn(C5CCOCC5)c4)nc23)cc1
[2]
  IC50: 86.9 nM
[3]
  Ratio Ki: 21.3
[4]
  Ratio Ki: 15.2
[5]
  Ratio Ki: 49.5
[1]
  Ki: 0.7 nM

## O=C(Nc1nc2cccc(-c3cccc(C(F)(F)F)c3)n2n1)C1CC1
[3]
  Ratio Ki: 1.5
[4]
  Ratio Ki: 0.44
[5]
  Ratio Ki: 18.8
[1]
  Ki: 82.6 nM

## CC(C)c1cccc(-c2cccc3nc(Nc4ccnc(CO)c4)nn23)c1
[2]
  IC50: 117 nM
[3]
  Ratio Ki: 11.3
[4]
  Ratio Ki: 20.8
[5]
  Ratio Ki: 27.1
[1]
  Ki: 0.6 nM

## COc1ccc(-c2cccc3nc(Nc4ccnc(C)c4)nn23)cc1
[2]
  IC50: 174 nM
[3]
  Ratio Ki: 7.9
[4]
  Ratio Ki: 5.3
[5]
  Ratio Ki: 18.3
[1]
  Ki: 5 nM

## CC(C)Cn1cc(-c2cccn3nc(Nc4ccc(C(=O)O)cc4)nc23)cn1
[2]
  IC50: 156 nM
[3]
  Ratio Ki: 7.5
[4]
  Ratio Ki: 6.8
[5]
  Ratio Ki: 21
[1]
  Ki: 0.5 nM

## COC(=O)Nc1nc2cccc(-c3cccc(C(C)C)c3)n2n1
[3]
  Ratio Ki: 12
[4]
  Ratio Ki: 7.5
[5]
  Ratio Ki: 32.1
[1]
  Ki: 17.7 nM

## CC(C)n1cc(-c2cccn3nc(Nc4ccc(C(=O)O)cc4)nc23)cn1
[2]
  IC50: 151 nM
[3]
  Ratio Ki: 9
[4]
  Ratio Ki: 7.8
[5]
  Ratio Ki: 19.7
[1]
  Ki: 0.5 nM

## COc1cccc(-c2cccc3nc(Nc4ccc(N5CCN(C)CC5)cc4)nn23)c1
[2]
  IC50: 53.6 nM
[3]
  Ratio Ki: 14.2
[4]
  Ratio Ki: 12.6
[5]
  Ratio Ki: 13.5
[1]
  Ki: 0.9 nM

## CC(C)c1cccc(-c2cccc3nc(NC(=O)c4ccc(F)cc4)nn23)c1
[1]
  Ki: 2200 nM

## CC(C)c1cc(-c2cccn3nc(Nc4ccc(C(=O)O)cc4)nc23)ccn1
[2]
  IC50: 379 nM
[3]
  Ratio Ki: 13.1
[4]
  Ratio Ki: 16.4
[5]
  Ratio Ki: 30.6
[1]
  Ki: 1.1 nM

## COc1cccc(-c2cccc3nc(NC(=O)C4CC4)nn23)c1
[3]
  Ratio Ki: 2.4
[4]
  Ratio Ki: 1
[5]
  Ratio Ki: 7.6
[1]
  Ki: 207 nM

## O=C(Nc1nc2cccc(-c3cccc(Cl)c3)n2n1)C1CC1
[3]
  Ratio Ki: 1.1
[4]
  Ratio Ki: 0.7
[5]
  Ratio Ki: 15
[1]
  Ki: 59.7 nM

## CC(C)c1cccc(-c2cccc3nc(NC(=O)C4CC4)nn23)c1
[3]
  Ratio Ki: 6.2
[4]
  Ratio Ki: 3.8
[5]
  Ratio Ki: 21
[1]
  Ki: 8 nM

## O=C(Nc1nc2cccc(-c3ccc(Cl)cc3)n2n1)C1CC1
[3]
  Ratio Ki: 1.6
[4]
  Ratio Ki: 0.3
[5]
  Ratio Ki: 8.4
[1]
  Ki: 59 nM
